Laboratory results taken from ChEMBL document CHEMBL1145781, “Synthesis and structure-activity relationships of 5-amino-6-fluoro-1-[(1R,2S)-2-fluorocyclopropan-1-yl]-8-methylquinolonecarboxylic acid antibacterials having fluorinated 7-[(3R)-3-(1-aminocyclopropan-1-yl)pyrrolidin-1-yl] substituents” (J Med Chem, 2003).
Converted amounts (≈) assume the structure as drawn. *1 amine or outer side, *2 acyl side, *3 side chain or, on linkers, in order; H or OH if unused. Where a SMILES comes first, the peptide text is derived from it. Bridges are numbered along the chain shown (N, C = ends). [ ]: non-standard residue; d: D form. The star is where a group is joined. X1 = O=C1C[C@@H](C(=O)[*:2])N([*:1])C[C@H]1CS[C@@H]1CN2CCC1CC2; NMePhe(4-NMe2) = CN[C@@H](Cc1ccc(N(C)C)cc1)C(=O)O; Picolinoyl(3-OH) = O=C(c1ncccc1O)*; Phg = N[C@H](C(=O)O)c1ccccc1; dAbu = CC[C@@H](N)C(=O)O

Legend:
[1] = test system: Staphylococcus aureus; assay: Antibacterial activity was determined against clinically isolated Levofloxacin-methicillin resistant Staphylococcus aureus (LVFX-r MRSA) strains (74 strains); format: functional
[2] = test system: Enterococcus sp.; assay: Antibacterial activity was determined against clinically isolated vancomycin-A resistant enterococci (VRE) strains (33 strains); format: functional
[3] = test system: Streptococcus pneumoniae; assay: Antibacterial activity was determined against clinically isolated penicillin resistant Streptococcus pneumoniae (PRSP) strains (50 strains); format: functional
[4] = test system: Enterococcus sp.; assay: Antibacterial activity was determined against clinically isolated vancomycin-B resistant enterococci (VRE) strains (10 strains); format: functional
[5] = test system: Staphylococcus epidermidis; assay: Antibacterial activity was determined against Staphylococcus epidermis 56500 strain after incubation at 37 degrees C for 18 h; format: functional
[6] = test system: Klebsiella pneumoniae; assay: Antibacterial activity was determined against Klebsiella pneumoniae type II strain after incubation at 37 degrees C for 18 h; format: functional
[7] = Mortality was determined after 100 mg/kg dose administered intravenously to 5-week old male mice at a speed of 0.2 mL/min counted on day 7 for total 2 mice; format: ADME, organism-based; set-up: dose 100 mg/kg, route intravenous; details: mouse, in vivo, iv
Outline: (§1)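 Male Slc:ddY mice, 5 weeks old. Compound dissolved in 0.1 N NaOH in saline at varied concentrations and given as a single IV injection at 0.2 mL/min, total volume 10 mL/kg body weight. Deaths counted on day 7 and reported as dead/tested.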

[8] = Mortality was determined after 50 mg/kg dose administered intravenously to 5-week old male mice at a speed of 0.2 mL/min counted on day 7 for total 2 mice; format: ADME, organism-based; set-up: dose 50 mg/kg, route intravenous; details: mouse, in vivo, iv; outline: as §1
[9] = test system: Enterococcus faecalis; assay: Antibacterial activity was determined against Enterococcus faecalis ATCC 19433 strain after incubation at 37 degrees C for 18 h; format: functional; details: ATCC 19433, 18 h
[10] = test system: Staphylococcus aureus; assay: Antibacterial activity was determined against Staphylococcus aureus FDA 209-P strain after incubation at 37 degrees C for 18 h; format: functional
[11] = Mortality was determined after 150 mg/kg dose administered intravenously to 5-week old male mice at a speed of 0.2 mL/min counted on day 7 for total 2 mice; format: ADME, organism-based; set-up: dose 150 mg/kg, route intravenous; details: mouse, in vivo, iv; outline: as §1
[12] = test system: Pseudomonas aeruginosa; assay: Antibacterial activity was determined against Pseudomonas aeruginosa PAO1 strain after incubation at 37 degrees C for 18 h; format: functional
[13] = test system: Streptococcus pneumoniae; assay: Antibacterial activity was determined against Streptococcus pneumoniae J-24 strain after incubation at 37 degrees C for 18 h; format: functional
[14] = Solubility was determined in water; format: physicochemical
[15] = test system: Streptococcus mitis; assay: Antibacterial activity was determined against Streptococcus mitis IID685 strain after incubation at 37 degrees C for 18 h; format: functional
[16] = test system: Escherichia coli; assay: Antibacterial activity was determined against Escherichia coli NIHJ strain after incubation at 37 degrees C for 18 h; format: functional
[17] = test system: Streptococcus pyogenes; assay: Antibacterial activity was determined against Streptococcus pyogenes G-36 strain after incubation at 37 degrees C for 18 h; format: functional
[18] = test system: Enterococcus sp.; assay: Antibacterial activity was determined against clinically isolated vancomycin-B resistant Enterococci (VRE) strains (10 strains); format: functional
Outline: (§2)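 Twofold broth microdilution in Mueller–Hinton broth, inoculum about 10^5 CFU per well. Plates incubated 18 h at 37 °C. MIC taken as the lowest concentration preventing visible growth. Organisms were clinical resistant Gram-positive isolates.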

[19] = test system: Enterococcus sp.; assay: Antibacterial activity was determined against clinically isolated vancomycin-A resistant Enterococci (VRE) strains (33 strains); format: functional; outline: as §2
[20] = test system: Streptococcus pneumoniae; assay: Antibacterial activity was determined against clinically isolated penicillin resistant Streptococcus pneumoniae (PRSP) strains (50 strains); Range= 1-4; format: functional
[21] = Mortality was determined after 100 mg/kg dose administered intravenously to 5-week old male mice at a speed of 0.2 mL/min counted on day 7 for total 5 mice; format: ADME, organism-based; set-up: dose 100 mg/kg, route intravenous; details: mouse, in vivo, iv; outline: as §1
[22] = Toxicity was determined as presence of micronucleated reticulocytes (MNRET) in blood at 24 and 48 hr after 100 mg/kg dose administered intravenously to 5-week old male mice; positive.; format: organism-based; set-up: dose 100 mg/kg, route intravenous; details: mouse, in vivo, iv

Row | SMILES | MIC50 [1] [µg/mL] | MIC90 [1] [µg/mL] | MIC50 [2] [µg/mL] | MIC90 [2] [µg/mL] | MIC50 [3] [µg/mL] | MIC90 [3] [µg/mL] | MIC50 [4] [µg/mL] | MIC90 [4] [µg/mL] | MIC [5] [µg/mL] | MIC [6] [µg/mL] | MIC [9] [µg/mL] | MIC [10] [µg/mL] | MIC [12] [µg/mL] | MIC [13] [µg/mL] | MIC [15] [µg/mL] | MIC [16] [µg/mL] | MIC [17] [µg/mL] | also measured
1 | CCN(CC)CCS(=O)(=O)[C@@H]1CCN2C(=O)c3coc(n3)CC(=O)C[C@H](O)/C=C(C)/C=C/CNC(=O)/C=C/[C@@H](C)[C@@H](C(C)C)OC(=O)[C@@H]12.CC[C@H]1NC(=O)[C@@H](NC(=O)c2ncccc2O)[C@@H](C)OC(=O)[C@H](c2ccccc2)NC(=O)[C@@H]2CC(=O)[C@H](CS[C@@H]3CN4CCC3CC4)CN2C(=O)[C@H](Cc2ccc(N(C)C)cc2)N(C)C(=O)[C@@H]2CCCN2C1=O [QUINUPRISTIN/DALFOPRISTIN] ({Picolinoyl(3-OH)}-T[dAbu]P[NMePhe(4-NMe2)][X1][Phg]; ester 1-C) | 0.5 | 0.5 | 0.5 | 8 | 1 | 1 | 0.5 | 8 | – | – | – | – | – | – | – | – | – | –
2 | Cc1c(N2CC[C@@H](CN)C2)c(F)c(N)c2c(=O)c(C(=O)O)cn(C3C[C@@H]3F)c12 (single isomer, unassigned) | – | – | – | – | – | – | – | – | 0.006 (≈ 0.0153 µM) | 0.1 (≈ 0.255 µM) | 0.025 (≈ 0.0637 µM) | ≤ 0.003 | 0.1 (≈ 0.255 µM) | 0.013 (≈ 0.0331 µM) | 0.006 (≈ 0.0153 µM) | 0.013 (≈ 0.0331 µM) | 0.013 (≈ 0.0331 µM) | Dead [7]: 2; Dead [8]: 2; Dead [11]: 2; solubility [14]: 404 µg/mL (≈ 1030 µM)
3 | CO/N=C1\CN(c2nc3c(cc2F)c(=O)c(C(=O)O)cn3C2CC2)CC1CN (stereo not drawn) [GEMIFLOXACIN] | 2 (≈ 5.14 µM) | 32 (≈ 82.2 µM) | – | – | 0.03 (≈ 0.077 µM) | 0.06 (≈ 0.154 µM) | – | – | – | – | – | – | – | – | – | – | – | MIC50 [18]: 1 µg/mL (≈ 2.57 µM); MIC90 [18]: 2 µg/mL (≈ 5.14 µM); MIC50 [19]: 4 µg/mL (≈ 10.3 µM); MIC90 [19]: 32 µg/mL (≈ 82.2 µM)
4 | CC1(C)S[C@@H]2[C@H](NC(=O)Cc3ccccc3)C(=O)N2[C@H]1C(=O)O [PENICILLIN G] | – | – | – | – | – | – | – | – | – | – | – | – | – | – | – | – | – | MIC [20]: 4 µg/mL (≈ 12 µM)
5 | COc1c(N2C[C@@H]3CCCN[C@@H]3C2)c(F)cc2c(=O)c(C(=O)O)cn(C3CC3)c12 [MOXIFLOXACIN] | – | – | – | – | – | – | – | – | 0.1 (≈ 0.249 µM) | 0.025 (≈ 0.0623 µM) | 0.2 (≈ 0.498 µM) | 0.013 (≈ 0.0324 µM) | 0.2 (≈ 0.498 µM) | 0.025 (≈ 0.0623 µM) | 0.1 (≈ 0.249 µM) | ≤ 0.003 | 0.2 (≈ 0.498 µM) | –
6 | CC(=O)NCC1CN(c2ccc(N3CCOCC3)c(F)c2)C(=O)O1 (single isomer, unassigned) [LINEZOLID] | 2 (≈ 5.93 µM) | 2 (≈ 5.93 µM) | 2 (≈ 5.93 µM) | 2 (≈ 5.93 µM) | 0.5 (≈ 1.48 µM) | 0.5 (≈ 1.48 µM) | 2 (≈ 5.93 µM) | 2 (≈ 5.93 µM) | – | – | – | – | – | – | – | – | – | –
7 | Cc1c(N2CC[C@@H](C3(N)CC3)C2)c(F)c(N)c2c(=O)c(C(=O)O)cn([C@@H]3C[C@@H]3F)c12 | – | – | – | – | – | – | – | – | ≤ 0.003 | 0.025 (≈ 0.0597 µM) | 0.013 (≈ 0.0311 µM) | ≤ 0.003 | 0.1 (≈ 0.239 µM) | ≤ 0.003 | ≤ 0.003 | ≤ 0.003 | ≤ 0.003 | Dead [11]: 2; Dead [21]: 0; Toxicity [22]: Toxic; solubility [14]: 39 µg/mL (≈ 93.2 µM)
8 | CC(=O)N[C@@H]1[C@H](Oc2c3cc4cc2Oc2ccc(cc2Cl)[C@@H](O[C@@H]2O[C@@H](CO)[C@@H](O)[C@H](O)[C@@H]2NC(C)=O)[C@@H]2NC(=O)[C@H](NC(=O)[C@@H]4NC(=O)[C@H]4NC(=O)[C@@H](Cc5ccc(c(Cl)c5)O3)NC(=O)[C@H](N)c3ccc(O)c(c3)Oc3cc(O)cc4c3)c3ccc(O)c(c3)-c3c(O[C@H]4O[C@H](CO)[C@@H](O)[C@@H](O)[C@@H]4O)cc(O)cc3[C@@H](C(=O)O)NC2=O)O[C@@H](CO)[C@@H](O)[C@@H]1O | 0.5 (≈ 0.283 µM) | 1 (≈ 0.566 µM) | 32 (≈ 18.1 µM) | 64 (≈ 36.2 µM) | 0.25 (≈ 0.141 µM) | 0.5 (≈ 0.283 µM) | 1 (≈ 0.566 µM) | 2 (≈ 1.13 µM) | – | – | – | – | – | – | – | – | – | –
